Source: ChEMBL document CHEMBL3046951, “Volatile constituents from the leaves of Callicarpa japonica Thunb. and their antibacterial activities” (2004)

Tests used:
Assay type in all cases: functional
Salmonella typhimurium [1] = assay: Antimicrobial activity against Salmonella enterica subsp. enterica serovar Typhimurium ATCC 14028 assessed as growth inhibition rate at 5.8 mg/l after 72 hr by spectrophotometry; conditions: ATCC 14028, 72 h, read-out: GI
Listeria monocytogenes [2] = assay: Antimicrobial activity against Listeria monocytogenes ATCC 19111 assessed as growth inhibition rate at 5.8 mg/l after 72 hr by spectrophotometry; conditions: ATCC 19111, 72 h, read-out: GI
Method in brief: (§1)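 L. monocytogenes was grown at 30 °C in tryptic soy broth, subcultured for 18 h, and exposed to pure volatile compounds (>95% purity). Growth was followed by Bioscreen C optical density every 24 h for 72 h against a 10% Tween 80 control.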

Escherichia coli [3] = assay: Antimicrobial activity against Escherichia coli O157:H7 ATCC 43894 assessed as growth inhibition rate at 5.8 mg/l after 72 hr by spectrophotometry; conditions: O157:H7 ATCC 43894, 72 h, read-out: GI
Staphylococcus aureus [4] = assay: Antimicrobial activity against Staphylococcus aureus ATCC 25923 assessed as growth inhibition rate at 5.8 mg/l after 72 hr by spectrophotometry; conditions: ATCC 25923, 72 h, read-out: GI
Vibrio parahaemolyticus [5] = assay: Antimicrobial activity against Vibrio parahaemolyticus ATCC 33844 assessed as growth inhibition rate at 5.8 mg/l after 72 hr by spectrophotometry; conditions: ATCC 33844, 72 h, read-out: GI
Bacillus cereus [6] = assay: Antimicrobial activity against Bacillus cereus ATCC 11778 assessed as growth inhibition rate at 5.8 mg/l after 72 hr by spectrophotometry; conditions: ATCC 11778, 72 h, read-out: GI
Method in brief: (§2)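 Pure volatile compounds (purity >95%; one at 90%) were tested against B. cereus ATCC 11778. The strain was grown at 30 °C in nutrient broth for 24 h, then subcultured for 18 h. Optical density was read in a Bioscreen C every 24 h for 72 h, with 10% Tween 80 as the control.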

Escherichia coli [7] = assay: Antimicrobial activity against Escherichia coli O157:H7 ATCC 43894 assessed as growth inhibition rate at 4.44 mg/l after 72 hr by spectrophotometry; conditions: O157:H7 ATCC 43894, 72 h, read-out: GI
Listeria monocytogenes [8] = assay: Antimicrobial activity against Listeria monocytogenes ATCC 19111 assessed as growth inhibition rate at 4.44 mg/l after 72 hr by spectrophotometry; conditions: ATCC 19111, 72 h, read-out: GI; method in brief: as §1
Bacillus cereus [9] = assay: Antimicrobial activity against Bacillus cereus ATCC 11778 assessed as growth inhibition rate at 4.44 mg/l after 72 hr by spectrophotometry; conditions: ATCC 11778, 72 h, read-out: GI; method in brief: as §2
Salmonella typhimurium [10] = assay: Antimicrobial activity against Salmonella enterica subsp. enterica serovar Typhimurium ATCC 14028 assessed as growth inhibition rate at 4.44 mg/l after 72 hr by spectrophotometry; conditions: ATCC 14028, 72 h, read-out: GI
Method in brief: (§3)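 Salmonella Typhimurium ATCC 14028 grown in nutrient broth at 30 °C, precultured 24 h, then subcultured 1:100 for 18 h before testing. Single volatile compounds (>95% pure) were added. OD was read every 24 h over 72 h in a Bioscreen C, with 10% Tween 80 as the comparison control.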

Vibrio parahaemolyticus [11] = assay: Antimicrobial activity against Vibrio parahaemolyticus ATCC 33844 assessed as growth inhibition rate at 4.44 mg/l after 72 hr by spectrophotometry; conditions: ATCC 33844, 72 h, read-out: GI
Staphylococcus aureus [12] = assay: Antimicrobial activity against Staphylococcus aureus ATCC 25923 assessed as growth inhibition rate at 4.44 mg/l after 72 hr by spectrophotometry; conditions: ATCC 25923, 72 h, read-out: GI
Vibrio parahaemolyticus [13] = assay: Antimicrobial activity against Vibrio parahaemolyticus ATCC 33844 assessed as growth inhibition rate at 1.72 mg/l after 72 hr by spectrophotometry; conditions: ATCC 33844, 72 h, read-out: GI
Listeria monocytogenes [14] = assay: Antimicrobial activity against Listeria monocytogenes ATCC 19111 assessed as growth inhibition rate at 1.72 mg/l after 72 hr by spectrophotometry; conditions: ATCC 19111, 72 h, read-out: GI; method in brief: as §1
Escherichia coli [15] = assay: Antimicrobial activity against Escherichia coli O157:H7 ATCC 43894 assessed as growth inhibition rate at 1.72 mg/l after 72 hr by spectrophotometry; conditions: O157:H7 ATCC 43894, 72 h, read-out: GI
Staphylococcus aureus [16] = assay: Antimicrobial activity against Staphylococcus aureus ATCC 25923 assessed as growth inhibition rate at 1.72 mg/l after 72 hr by spectrophotometry; conditions: ATCC 25923, 72 h, read-out: GI
Salmonella typhimurium [17] = assay: Antimicrobial activity against Salmonella enterica subsp. enterica serovar Typhimurium ATCC 14028 assessed as growth inhibition rate at 1.72 mg/l after 72 hr by spectrophotometry; conditions: ATCC 14028, 72 h, read-out: GI; method in brief: as §3
Bacillus cereus [18] = assay: Antimicrobial activity against Bacillus cereus ATCC 11778 assessed as growth inhibition rate at 1.72 mg/l after 72 hr by spectrophotometry; conditions: ATCC 11778, 72 h, read-out: GI; method in brief: as §2
Bacillus cereus [19] = assay: Antimicrobial activity against Bacillus cereus ATCC 11778 assessed as growth inhibition rate at 6.32 mg/l after 72 hr by spectrophotometry; conditions: ATCC 11778, 72 h, read-out: GI; method in brief: as §2
Vibrio parahaemolyticus [20] = assay: Antimicrobial activity against Vibrio parahaemolyticus ATCC 33844 assessed as growth inhibition rate at 6.32 mg/l after 72 hr by spectrophotometry; conditions: ATCC 33844, 72 h, read-out: GI
Salmonella typhimurium [21] = assay: Antimicrobial activity against Salmonella enterica subsp. enterica serovar Typhimurium ATCC 14028 assessed as growth inhibition rate at 6.32 mg/l after 72 hr by spectrophotometry; conditions: ATCC 14028, 72 h, read-out: GI
Staphylococcus aureus [22] = assay: Antimicrobial activity against Staphylococcus aureus ATCC 25923 assessed as growth inhibition rate at 6.32 mg/l after 72 hr by spectrophotometry; conditions: ATCC 25923, 72 h, read-out: GI
Listeria monocytogenes [23] = assay: Antimicrobial activity against Listeria monocytogenes ATCC 19111 assessed as growth inhibition rate at 6.32 mg/l after 72 hr by spectrophotometry; conditions: ATCC 19111, 72 h, read-out: GI; method in brief: as §1
Escherichia coli [24] = assay: Antimicrobial activity against Escherichia coli O157:H7 ATCC 43894 assessed as growth inhibition rate at 6.32 mg/l after 72 hr by spectrophotometry; conditions: O157:H7 ATCC 43894, 72 h, read-out: GI
Bacillus cereus [25] = assay: Antimicrobial activity against Bacillus cereus ATCC 11778 assessed as growth inhibition rate at 13.04 mg/l after 72 hr by spectrophotometry; conditions: ATCC 11778, 72 h, read-out: GI; method in brief: as §2
Listeria monocytogenes [26] = assay: Antimicrobial activity against Listeria monocytogenes ATCC 19111 assessed as growth inhibition rate at 13.04 mg/l after 72 hr by spectrophotometry; conditions: ATCC 19111, 72 h, read-out: GI; method in brief: as §1
Vibrio parahaemolyticus [27] = assay: Antimicrobial activity against Vibrio parahaemolyticus ATCC 33844 assessed as growth inhibition rate at 13.04 mg/l after 72 hr by spectrophotometry; conditions: ATCC 33844, 72 h, read-out: GI
Salmonella typhimurium [28] = assay: Antimicrobial activity against Salmonella enterica subsp. enterica serovar Typhimurium ATCC 14028 assessed as growth inhibition rate at 13.04 mg/l after 72 hr by spectrophotometry; conditions: ATCC 14028, 72 h, read-out: GI; method in brief: as §3
Staphylococcus aureus [29] = assay: Antimicrobial activity against Staphylococcus aureus ATCC 25923 assessed as growth inhibition rate at 13.04 mg/l after 72 hr by spectrophotometry; conditions: ATCC 25923, 72 h, read-out: GI
Escherichia coli [30] = assay: Antimicrobial activity against Escherichia coli O157:H7 ATCC 43894 assessed as growth inhibition rate at 13.04 mg/l after 72 hr by spectrophotometry; conditions: O157:H7 ATCC 43894, 72 h, read-out: GI

## C=CC(O)CC (stereo not given)
Salmonella typhimurium [1]
  inhibition of growth at 5.8 µg/mL: 5%
Listeria monocytogenes [2]
  inhibition of growth at 5.8 µg/mL: 0.4%
Escherichia coli [3]
  inhibition of growth at 5.8 µg/mL: 0%
Staphylococcus aureus [4]
  inhibition of growth at 5.8 µg/mL: 2.4%
Vibrio parahaemolyticus [5]
  inhibition of growth at 5.8 µg/mL: 1.9%
Bacillus cereus [6]
  inhibition of growth at 5.8 µg/mL: 9.3%

## CC1=CC[C@@H]2C[C@H]1C2(C)C [1R-(+)-ALPHA-PINENE]
Escherichia coli [7]
  inhibition of growth at 4.44 µg/mL: 0%
Listeria monocytogenes [8]
  inhibition of growth at 4.44 µg/mL: 0%
Bacillus cereus [9]
  inhibition of growth at 4.44 µg/mL: 0%
Salmonella typhimurium [10]
  inhibition of growth at 4.44 µg/mL: 5.2%
Vibrio parahaemolyticus [11]
  inhibition of growth at 4.44 µg/mL: 10.7%
Staphylococcus aureus [12]
  inhibition of growth at 4.44 µg/mL: 20.8%

## CCC(=O)C(C)=O [2,3-PENTANEDIONE]
Vibrio parahaemolyticus [13]
  inhibition of growth at 1.72 µg/mL: 39.3%
Listeria monocytogenes [14]
  inhibition of growth at 1.72 µg/mL: 26.2%
Escherichia coli [15]
  inhibition of growth at 1.72 µg/mL: 9.6%
Staphylococcus aureus [16]
  inhibition of growth at 1.72 µg/mL: 47.4%
Salmonella typhimurium [17]
  inhibition of growth at 1.72 µg/mL: 25.5%
Bacillus cereus [18]
  inhibition of growth at 1.72 µg/mL: 26.9%

## CCCCCC(=O)CC [3-OCTANONE]
Bacillus cereus [19]
  inhibition of growth at 6.32 µg/mL: 0%
Vibrio parahaemolyticus [20]
  inhibition of growth at 6.32 µg/mL: 0%
Salmonella typhimurium [21]
  inhibition of growth at 6.32 µg/mL: 5.1%
Staphylococcus aureus [22]
  inhibition of growth at 6.32 µg/mL: 5.2%
Listeria monocytogenes [23]
  inhibition of growth at 6.32 µg/mL: 0%
Escherichia coli [24]
  inhibition of growth at 6.32 µg/mL: 3.1%

## C=C1CC[C@@H]2C[C@H]1C2(C)C [(+)-BETA-PINENE]
Bacillus cereus [25]
  inhibition of growth at 13.04 µg/mL: 0%
Listeria monocytogenes [26]
  inhibition of growth at 13.04 µg/mL: 2.8%
Vibrio parahaemolyticus [27]
  inhibition of growth at 13.04 µg/mL: 45.1%
Salmonella typhimurium [28]
  inhibition of growth at 13.04 µg/mL: 14.9%
Staphylococcus aureus [29]
  inhibition of growth at 13.04 µg/mL: 17.6%
Escherichia coli [30]
  inhibition of growth at 13.04 µg/mL: 3.4%
